ChEMBL document CHEMBL1149846, “The role of lipophilicity in determining binding affinity and functional activity for 5-HT2A receptor ligands” (Bioorg Med Chem, 2008)

Columns and labels:
[1] = biological target: 5-hydroxytryptamine receptor 2A (Rattus norvegicus) (UniProt P14842); assay: Agonist activity at Sprague-Dawley rat 5HT2A receptor by drug discrimination assay; format: functional; settings: filed as agonist
[2] = biological target: T1, 5-hydroxytryptamine receptor 2A (Rattus norvegicus, UniProt P14842); assay: Displacement of [3H]MDL100907 from 5HT2A receptor in Sprague-Dawley rat brain by liquid scintillation spectroscopy
In short: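 Frontal cortex from male Sprague-Dawley rat brains, washed in 50 mM Tris-HCl pH 7.4 and resuspended in buffer with 0.5 mM Na2EDTA, 10.0 μM pargyline, 5.7 mM CaCl2 and 0.1% ascorbate. Cinanserin (10 μM) defined nonspecific binding. Bound label was collected by GF/C filtration and counted. Values from ≥3 experiments, each in triplicate.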

[3] = biological target: 5-hydroxytryptamine receptor 2A (Rattus norvegicus) (UniProt P14842); assay: Antagonist activity at Sprague-Dawley rat 5HT2A receptor by drug discrimination assay; format: functional; settings: filed as antagonist
[4] = biological target: T1, 5-hydroxytryptamine receptor 2A; assay: Displacement of [3H]ketanserin from 5HT2A receptor in Sprague-Dawley rat brain by liquid scintillation spectroscopy

T1 sequence (P14842 whole entry): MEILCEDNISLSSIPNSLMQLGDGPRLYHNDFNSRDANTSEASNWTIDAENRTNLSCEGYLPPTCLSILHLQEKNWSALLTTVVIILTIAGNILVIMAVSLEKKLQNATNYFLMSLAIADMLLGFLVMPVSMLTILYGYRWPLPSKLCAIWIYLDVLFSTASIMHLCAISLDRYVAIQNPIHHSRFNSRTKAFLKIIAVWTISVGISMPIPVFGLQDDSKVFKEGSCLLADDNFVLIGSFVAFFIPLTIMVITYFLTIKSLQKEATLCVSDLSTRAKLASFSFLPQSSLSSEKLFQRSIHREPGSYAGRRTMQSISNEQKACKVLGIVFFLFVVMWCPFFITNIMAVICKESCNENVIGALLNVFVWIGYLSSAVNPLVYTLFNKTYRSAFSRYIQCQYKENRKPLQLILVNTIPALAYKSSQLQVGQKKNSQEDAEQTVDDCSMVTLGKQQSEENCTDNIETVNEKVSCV
Sequence of 5-hydroxytryptamine receptor 2A (Rattus norvegicus) (P14842 whole entry): as above

SMILES | Efficacy [1] | Ki [2] [nM] | Efficacy [3] | Ki [4] [nM]
CN(C)CCc1c[nH]c2ccccc12 | Agonist | 1640 | – | –
CN(C)CCc1c[nH]c2sccc12 | – | 3680 | Antagonist | –
CN(C)CCc1c[nH]c2ccsc12 | – | 4610 | Antagonist | –
COc1cc(CCN)cc(OC)c1OCCc1ccccc1 | – | – | Antagonist | 59
COc1cc(CCN)cc(OC)c1OC | Agonist | – | – | –
Cc1nc2sccn2c(=O)c1CCN1CCC(=C(c2ccc(F)cc2)c2ccc(F)cc2)CC1 | – | – | Antagonist | –
NCCc1c2c(c(Br)c3c1OCC3)OCC2 | Agonist | – | – | –
NCCc1c2c(cc3c1OCC3)OCC2 | Agonist | – | – | –
COc1cc(C)cc(OC)c1CC(C)N (racemic) | Agonist | – | – | 351
CSc1c2c(c(CC(C)N)c3c1OCC3)CCO2 (racemic) | – | 476 | – | –
COc1cc2c(cc1Br)OCCC(N)C2 (racemic) | – | – | – | 422
CSc1cc(CC(C)N)c(SC)cc1C (racemic) | – | – | Antagonist | 177
CC(N)Cc1c2ccccc2c(Br)c2ccccc12 (racemic) | – | 313 | Antagonist | –
CC(N)Cc1cc(F)c(Br)cc1F (racemic) | – | 2510 | Antagonist | –
COc1cc(CC(C)N)c(OC)cc1I (racemic) | Agonist | – | – | 19
COc1cc(C(F)(F)F)c(OC)cc1CC(C)N (racemic) | Agonist | – | – | 33
CC(N)Cc1c2c(c(Br)c3c1OCC3)OCC2 (racemic) | Agonist | – | – | –
CC(N)Cc1c2ccoc2c(Br)c2ccoc12 (racemic) | Agonist | – | – | –
CCc1cc(OC)c(CC(C)N)cc1OC (racemic) | Agonist | – | – | –
COc1cc(CC(C)N)c(OC)cc1Br (racemic) | Agonist | – | – | –
COc1cc(CC(C)N)c(OC)cc1C (racemic) [DOM] | – | – | – | 100
CN(C)CCc1c[nH]c2cccc(O)c12 [PSILOCIN] | Agonist | 323 | – | –
